Bioassay records from PubChem.
Rows were chosen to be rich in hits. Some 1.2% of all compounds tested hit in one or more screens of this group.
zfTRPN1 agonist – agonists of zebrafish TRPN1 channel; actives 0.18% (n = 220,000); activation, % at 3 µM; HEK293 zebrafish TRPN1-YFP, Fluo-8 calcium fluorescence; 100% = response to 87 µM carbachol;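 active = activation above its plate's cutoff, the mean activation of test wells on that plate plus 3 SD, cut at about 19% in these data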;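 note: 0% = DMSO alone and 100% = 87 µM carbachol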
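Material: zebrafish TRPN1-YFP in HEK293 cells. Doses: one dose of 3 µM, 0.3% DMSO. Incubation: dye 1 h 37 °C plus 30 min RT. Measured by: intracellular calcium fluorescence with Fluo-8.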
CRFBP-R2 block – CRF-BP/CRF-R2 complex antagonism; HEK293 CRF-R2/CRF-BP, CRF-induced calcium fluorescence; inhibition, % at 11.8 µM; actives 0.59% (n = 350,000); AID 588475;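 active = inhibition of the ligand-induced calcium signal above about 50% at the single tested concentration, limit read from the data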
CRFBP-R2 agonist – agonists of human CRF-binding protein/CRF-R2 receptor complex; AID 588473; HEK293 CRF-R2/CRF-BP, calcium dye fluorescence (FLIPR); percent of saturating CRF peptide response; actives 0.46% (n = 350,000); activation, % at 13.2 µM;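 active = activation of at least 50%, plus an integration ratio under a set limit after plate pattern correction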;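 note: plate controls were neutral control wells without compound for no effect and CRF at EC100 for full effect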
TRPML3 agonist – activates the human TRPML3 channel; actives 0.29% (n = 220,000); activation, % at 3 µM; HEK293 TRPML3-YFP, Fluo-8 calcium fluorescence; 100% = the carbachol control signal; Q8TDD5;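 active = activation above its plate's cutoff, the mean activation of the plate's test wells plus 3 SD, cut at about 12% in these data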;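 note: 0% = DMSO only wells and 100% = carbachol wells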
Target sequence (Q8TDD5 whole entry, looked up): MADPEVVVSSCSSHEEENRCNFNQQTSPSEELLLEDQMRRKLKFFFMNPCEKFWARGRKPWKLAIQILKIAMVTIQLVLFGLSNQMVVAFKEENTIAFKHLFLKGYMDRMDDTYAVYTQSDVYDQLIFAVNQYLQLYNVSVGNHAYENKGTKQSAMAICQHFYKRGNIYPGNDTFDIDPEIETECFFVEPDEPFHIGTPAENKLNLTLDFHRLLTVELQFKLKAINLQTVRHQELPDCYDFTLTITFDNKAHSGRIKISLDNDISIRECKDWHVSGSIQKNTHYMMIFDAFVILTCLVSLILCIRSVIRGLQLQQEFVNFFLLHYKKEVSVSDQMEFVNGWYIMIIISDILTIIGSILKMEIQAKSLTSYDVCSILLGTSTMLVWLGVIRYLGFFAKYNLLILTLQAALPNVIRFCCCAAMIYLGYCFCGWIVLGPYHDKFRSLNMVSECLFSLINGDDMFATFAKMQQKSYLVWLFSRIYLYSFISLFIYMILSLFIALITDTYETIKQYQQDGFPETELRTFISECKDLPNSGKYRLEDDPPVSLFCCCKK
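Material: HEK293 cells stably carrying human TRPML3-YFP; compound dosing: single dose, 3 µM final nominal compound, 0.3% DMSO final; incubation: 1-h 37 °C dye load, 5-s basal, 120-s post-compound reads; technique: Fluo-8 intracellular calcium fluorescence, excitation 470-495 nm, emission 515-575 nm; read-out basis: percent activation from peak-to-basal fluorescence ratio, scaled between DMSO and carbachol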
Numbers without * were called inactive; x = no result given.

SMILES | zfTRPN1 agonist | CRFBP-R2 block | CRFBP-R2 agonist | TRPML3 agonist
CCOC(=O)Nc1cc2c(c(N)n1)N=C(c1ccccc1)CN2 | x | -80 | 65* | x
C[C@@H]1CCCCO[C@H](CN(C)Cc2ccc(Cl)c(Cl)c2)[C@@H](C)CN([C@H](C)CO)C(=O)c2cc(N(C)C)ccc2O1 | x | -7 | 0 | x
O=C(c1cc(-c2ccccc2)nn1-c1ccccc1)N1CCN(S(=O)(=O)c2ccc(F)cc2)CC1 | x | 12 | 3 | x
OCCN(CCO)c1nc(N2CCCCC2)c2nc(N(CCO)CCO)nc(N3CCCCC3)c2n1 | 11 | -138 | 179* | 6
CCCN1CNC(=S)N(Cc2ccccc2)C1 | 1 | 10 | -2 | 1
C#CCNC(=O)C1=C[C@H](c2ccc3c(c2)OCO3)[C@@H](CCCO)[C@H](OCC)O1 | -2 | 81* | -1 | 0
COc1ccccc1N(CC(=O)NC(C)(C)C)S(=O)(=O)c1cccs1 | 42* | -1 | -1 | 0
CSC1=NSC2=NC(=O)/C(=C/c3coc4ccc(O)cc4c3=O)C(=N)N12 | 1 | -98 | 79* | 1
COC(=O)c1ccc2nc3c(cc2c1)[C@@H]1CCN2C(=O)CCC[C@H](C3)[C@H]12 | x | 87* | 0 | x
CCN(CC)c1ccc(C(=C2C=CC(=[N+](CC)CC)C=C2)c2ccc(N(CC)CC)cc2)cc1 | x | 25 | 9 | x
Cc1ccc(N/N=C(\C#N)C(N)=S)c(C)c1 | 4 | -5 | 60* | 2
CC(C)NC(=O)CN1C(=O)CSc2ccc(S(=O)(=O)N3CCCC3)cc21 | x | 64* | 4 | x
CC(=O)OCP(C)(=O)COC(C)=O | 0 | 12 | 2 | 1
O=C(NCc1cccc(Cl)c1)C1CCC(=O)N(CCCN2CCCC2=O)C1 (stereo not given) | x | 3 | -1 | x
O=C(CN1C(=O)C2CCCN2C(=O)c2ccccc21)Nc1ccccc1-n1cccc1 (stereo not given) | 1 | x | x | 0
CN(C)c1cccc(C(=O)OCC(=O)Nc2ccccc2Sc2ccccc2)c1 | 0 | 62* | 1 | -1
Cc1ccc(NC(=O)C(OC(=O)c2ccc(C=O)cc2)c2ccccc2)cc1Cl (stereo not given) | 3 | -76 | 5 | 1
Cc1ccc(N=C2NC(=O)/C(=C/c3cn(C)c4ccccc34)S2)cc1C | 8 | -55 | 64* | 4
COC(=O)/C=c1/s/c(=C(/C#N)C(=O)N2CCCCC2)n(-c2ccccc2)c1=O | 1 | -9 | -1 | 1
CCOc1ccc(N=Nc2c(=O)[nH]n3c(=O)cc(C)[nH]c23)cc1 | -1 | 0 | -2 | -1
CCN(CC)c1ccc(/C=C/c2cc(-c3ccccc3)c3ccccc3n2)cc1 | 4 | -51 | 67* | 2
CSc1ccc(/C=C/C(=O)N2CCN(c3ccccn3)CC2)cc1 | x | 92* | -3 | x
CCC(C)Nc1nc2c(C)cccn2c(=O)c1C=Nc1ccc(OC)cc1 (stereo not given) | -2 | -3 | 1 | 0
NS(=O)(=O)c1ccc(CNC(=S)Nc2ccc(F)c(Cl)c2)cc1 | 2 | -39 | -1 | 1
CC(C)NCCOCCSc1ccc(Cl)cc1 | 1 | -31 | -1 | 1
SMILES | zfTRPN1 agonist | CRFBP-R2 block | CRFBP-R2 agonist | TRPML3 agonist
Fc1ccc(/C=N/NC(=S)Nc2cccnc2)cc1 | 0 | 18 | -2 | 0
O=C1NC(=O)/C(=C/c2ccccn2)S1 | 1 | 11 | 0 | 0
CCCNC(=O)c1ccc(CN2CCc3ccccc3C2)cc1 | 2 | 85* | -4 | 1
Cc1cc([N+](=O)[O-])cc2c1NC(=O)C2(O)N1CCOCC1 (stereo not given) | 0 | 1 | 0 | 0
Clc1cccc(-c2nnc(SC/C=C/c3ccccc3)n2Cc2ccco2)c1 | -1 | 60* | 9 | 0
CCCN1CCN(C2CCCCC2NS(=O)(=O)c2ccc(Cl)cc2)CC1 (stereo not given) | x | 51* | 7 | x
CCN(CC)C1Oc2cc3c(cc2C(c2cc(OC)c(O)c(OC)c2)C1C)OCO3 (stereo not given) | x | -40 | 1 | x
O=C(CN1CCN(C(c2ccccc2)c2ccccc2)CC1)N1CCOCC1 | 0 | -9 | 0 | 0
O=S(=O)(NC1CCCCC1N1CCN(c2ccc(F)cc2)CC1)c1ccc(Cl)cc1 (stereo not given) | x | -79 | 105* | x
CC(C)(C)C(=O)NCc1ccc(C(=O)CN2C(=O)NC3(CCCC3)C2=O)s1 | x | 3 | 0 | x
CSc1ccccc1NC(=O)CCc1ccccc1 | -2 | 30 | -3 | 0
c1cc2nncn2nc1N1CCCC1 | 0 | -18 | 1 | 0
Cc1ccc2c(C)nc(Nc3ncc4c(n3)CCCC4=O)nc2c1 | 0 | -4 | 0 | 2
COc1ccc(C(=O)NN2C(=O)C3CCC(C)(C2=O)C3(C)C)cc1 (stereo not given) | 1 | -1 | -1 | 1
COc1ccc(-c2ccc(CN3C(C)C(=O)N(Cc4cn(Cc5ccco5)nn4)CCS3(=O)=O)cc2)cc1 (stereo not given) | x | 69* | -2 | x
Nc1c(S(=O)(=O)c2ccccc2)c2nc3ccccc3nc2n1Cc1ccco1 | 2 | -77 | 65* | 3
COc1cc(C[C@H](C)[C@H](C)Cc2ccc3c(c2)OCO3)ccc1O | x | 59* | 0 | x
COc1ccc(Br)cc1/C=C/C(=O)NCC(=O)O | 0 | 8 | 6 | -1
Cc1cccc(C(=O)Oc2ccc(/C=N/NC(=O)c3ccc(O)cc3)cc2)c1 | x | 105* | 3 | x
Cc1ccc(N2C(=O)c3cccc4c(N5CCN(C)CC5)ccc(c34)C2=O)c2cccnc12 | 4 | -73 | 89* | 5
CCOC(=O)c1c(-c2ccc(Cl)cc2)csc1NC(=O)CNCc1ccco1 | 3 | 16 | -1 | 0
NNC(=O)c1nc(Cl)c(Cl)c(N)c1Cl | -2 | 2 | 1 | 0
COC(=O)C1=CN(Cc2ccc(OC)cc2)C=C(C(=O)OC)C1c1cccs1 | -1 | 111* | -1 | 0
CCCCn1c(SCc2c(C)noc2C)nc2cc(S(N)(=O)=O)ccc21 | 0 | 54* | 0 | 0
Cn1cccc1/C=C1\CC(C(C)(C)C)C/C(=C\c2cccn2C)C1=O (stereo not given) | 2 | -119 | 79* | 1
SMILES | zfTRPN1 agonist | CRFBP-R2 block | CRFBP-R2 agonist | TRPML3 agonist
CC(=O)Nc1ccc(NC(=O)COC(=O)c2ccc(C)s2)cc1 | 1 | 1 | -1 | 0
COc1ccc(OC)c(NC(=O)c2cccc3c2C(=O)N(C2CCCCC2)C3)c1 | x | 6 | 0 | x
COc1ccc(CCNC(=O)c2cc(S(=O)(=O)N3CCc4ccccc43)ccc2F)cc1OC | x | 13 | 0 | x
O=c1oc2cc(O)ccc2cc1-c1nc2c(s1)CCc1ccccc1-2 | 25* | -232 | 279* | 8
C[n+]1cccc(C(=O)NCC2CCCO2)c1 (stereo not given) | 2 | -16 | 0 | 0
Cc1ccc2cc(/C=C/C(=O)c3ccco3)c(Cl)nc2c1 | 1 | -26 | -1 | 0
N/C(=N\OC(=O)COc1ccc(Br)cc1)c1ccncc1 | -1 | 59* | -5 | 1
Cc1ccc(CC(=O)Nc2cccc(C(=O)Nc3c(C)n(C)n(-c4ccccc4)c3=O)c2)cc1C | x | 7 | -1 | x
